Experimental data as given in ChEMBL document CHEMBL3804776, “Synthesis and Evaluation of Macrocyclic Peptide Aldehydes as Potent and Selective Inhibitors of the 20S Proteasome” (ACS Med Chem Lett, 2016).
pKi: −log10 of the molar value. Activity calls are given as the source filed them. The calls are words filed in the database; no cut-off is given here. Residues, ends and D or L forms follow the SMILES beside them. *: point of attachment. Cbz = O=C(OCc1ccccc1)*

Assays:
[1] = Selectivity ratio of Ki for m-calpain (unknown origin) to Ki for chymotrypsin-like activity of rabbit 20S proteasome
[2] = Inhibition of chymotrypsin-like activity of rabbit 20S proteasome using Suc-LLVY-AMC substrate incubated at 37 degC by fluorometric assay; set-up: species or system Oryctolagus cuniculus
[3] = Inhibition of PGPH-like activity of rabbit 20S proteasome using Cbz-LLE-AMC substrate incubated at 37 degC by fluorometric assay; set-up: species or system Oryctolagus cuniculus
Oryctolagus cuniculus [4] = species on record: Oryctolagus cuniculus; assay: Inhibition of trypsin-like activity of rabbit 20S proteasome using Cbz-ARR-AMC substrate at 100 uM incubated at 37 degC by fluorometric assay
Method in brief: (§1)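 Fluorometric kinetic enzyme assay run at a single inhibitor concentration of 100 μM. The outcome was scored as whether inhibition occurred at that concentration.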

Homo sapiens = species on record: Homo sapiens; assay: Inhibition of chymotrypsin (unknown origin) using Suc-LLVY-AMC as substrate at 100 uM by fluorometric assay; method in brief: as §1
Cathepsin B [5] = molecular target: T1, Cathepsin B (Homo sapiens, UniProt P07858); assay: Inhibition of human liver cathepsin B using Cbz-RR-AMC as substrate by fluorometric assay
[6] = molecular target: T2, Calpain-2 catalytic subunit (Homo sapiens, UniProt P17655); assay: Inhibition of m-calpain (unknown origin) using Suc-LY-AMC as substrate by fluorometric assay
T2 sequence (P17655 whole entry): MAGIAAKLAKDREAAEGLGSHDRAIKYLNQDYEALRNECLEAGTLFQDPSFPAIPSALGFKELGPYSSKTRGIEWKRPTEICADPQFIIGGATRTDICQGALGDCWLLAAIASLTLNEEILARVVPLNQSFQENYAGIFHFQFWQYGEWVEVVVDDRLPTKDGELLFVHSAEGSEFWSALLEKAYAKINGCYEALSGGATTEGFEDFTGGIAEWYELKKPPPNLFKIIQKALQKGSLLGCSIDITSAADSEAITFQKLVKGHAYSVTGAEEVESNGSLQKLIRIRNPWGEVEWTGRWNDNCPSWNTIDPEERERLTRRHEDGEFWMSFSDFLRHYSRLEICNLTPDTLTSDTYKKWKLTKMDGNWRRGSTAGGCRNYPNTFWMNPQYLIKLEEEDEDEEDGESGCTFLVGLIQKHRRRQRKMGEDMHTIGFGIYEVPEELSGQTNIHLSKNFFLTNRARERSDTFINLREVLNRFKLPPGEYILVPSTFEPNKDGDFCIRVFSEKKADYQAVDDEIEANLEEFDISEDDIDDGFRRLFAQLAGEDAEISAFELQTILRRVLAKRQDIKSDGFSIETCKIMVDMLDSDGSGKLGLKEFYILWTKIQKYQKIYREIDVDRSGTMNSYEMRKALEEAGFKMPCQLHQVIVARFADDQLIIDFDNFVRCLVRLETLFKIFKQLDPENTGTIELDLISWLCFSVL

[7] = Selectivity ratio of Ki for human liver cathepsin B to Ki for chymotrypsin-like activity of rabbit 20S proteasome
HeLa [8] = assay: Inhibition of 26S proteasome in TNFalpha-induced human HeLa cells assessed as phosphorylation of IkappaBalpha at 20 uM preincubated for 2 hrs followed by TNFalpha stimulation by Western blot analysis; format: cell-based
Method in brief: (§2)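 HeLa cells were preincubated for 2 h with 20 μM compound before TNFα stimulation. IκBα S32/36 phosphorylation and IκBα levels were assessed by Western blot (β-actin loading control). NF-κB DNA binding was measured by electrophoretic mobility shift assay.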

HeLa [9] = assay: Inhibition of 26S proteasome in TNFalpha-induced human HeLa cells assessed as reduction in IkappaBalpha degradation at 20 uM preincubated for 2 hrs followed by TNFalpha stimulation by Western blot analysis; format: cell-based; method in brief: as §2
HeLa [10] = assay: Inhibition of 26S proteasome in IL1beta-induced human HeLa cells assessed as phosphorylation of IkappaBalpha at 20 uM preincubated for 2 hrs followed by IL1beta stimulation by Western blot analysis; format: cell-based
Method in brief: (§3)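 HeLa human cervix carcinoma cells were pretreated with compound at 20 μM for 2 h, then stimulated with IL-1β. Read-outs were Western blot for IκBα phosphorylation (S32/36) and IκBα degradation, with β-actin as loading control, and EMSA for NF-κB DNA binding.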

HeLa [11] = assay: Inhibition of 26S proteasome in IL1beta-induced human HeLa cells assessed as reduction in IkappaBalpha degradation at 20 uM preincubated for 2 hrs followed by IL1beta stimulation by Western blot analysis; format: cell-based; method in brief: as §3
HeLa [12] = assay: Inhibition of 26S proteasome in TNFalpha-induced human HeLa cells assessed as reduction in NFkappaB-DNA binding at 20 uM preincubated for 2 hrs followed by TNFalpha stimulation by EMSA; format: cell-based; method in brief: as §2
HeLa [13] = assay: Inhibition of 26S proteasome in IL1beta-induced human HeLa cells assessed as reduction in NFkappaB-DNA binding at 20 uM preincubated for 2 hrs followed by IL1beta stimulation by EMSA; format: cell-based; method in brief: as §3
HeLa [14] = assay: Inhibition of 26S proteasome in TNFalpha-induced human HeLa cells assessed as accumulation of phosphorylated IkappaBalpha at 300 nM to 20 uM preincubated for 2 hrs followed by TNFalpha stimulation by Western blot analysis; format: cell-based
Method in brief: (§4)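 Dose-response in HeLa cells: compound at 0.1, 0.3, 1, 3, 10 and 20 μM before TNFα stimulation, with handling as in the single-dose experiment. Accumulation of phospho-IκBα (S32/36) was measured by Western blot with β-actin as loading control. NF-κB DNA binding was measured by EMSA.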

HeLa [15] = assay: Inhibition of 26S proteasome in TNFalpha-induced human HeLa cells assessed as reduction in NFkappaB-DNA binding at 300 nM to 20 uM preincubated for 2 hrs followed by TNFalpha stimulation by EMSA; format: cell-based; method in brief: as §4
HeLa [16] = assay: Inhibition of 26S proteasome in IL1beta-induced human HeLa cells assessed as reduction in IkappaBalpha degradation at 300 nM to 20 uM preincubated for 2 hrs followed by IL1beta stimulation
[17] = Inhibition of trypsin-like activity of rabbit 20S proteasome using Cbz-ARR-AMC substrate incubated at 37 degC by fluorometric assay; set-up: species or system Oryctolagus cuniculus
Oryctolagus cuniculus [18] = species on record: Oryctolagus cuniculus; assay: Inhibition of PGPH-like activity of rabbit 20S proteasome using Cbz-LLE-AMC substrate at 100 uM incubated at 37 degC by fluorometric assay; method in brief: as §1
Cathepsin B [19] = molecular target: T1, Cathepsin B; assay: Inhibition of human liver cathepsin B using Cbz-RR-AMC as substrate at 100 uM by fluorometric assay; method in brief: as §1
[20] = molecular target: T3, Calpain-2 catalytic subunit (Homo sapiens) (UniProt P17655); assay: Inhibition of m-calpain (unknown origin) using Suc-LY-AMC as substrate at 100 uM by fluorometric assay; method in brief: as §1
T3 sequence (whole entry): T2 sequence (P17655 whole entry)

| Structure (SMILES) | Ratio Ki [1] | pKi [2] | inhibition (Oryctolagus cuniculus [4]) | inhibition (Homo sapiens) | pKi (Cathepsin B [5]) | pKi [6] | Ratio Ki [7] | inhibition (HeLa [8]) | inhibition (HeLa [9]) | inhibition (HeLa [10]) | inhibition (HeLa [11]) | inhibition (HeLa [12]) | inhibition (HeLa [13]) | inhibition (HeLa [14]) | inhibition (HeLa [15]) | inhibition (HeLa [16]) | inhibition (Oryctolagus cuniculus [18]) | inhibition (Cathepsin B [19]) | inhibition [20] | other results |
| --- | --- | --- | --- | --- | --- | --- | --- | --- | --- | --- | --- | --- | --- | --- | --- | --- | --- | --- | --- | --- |
| CC(C)C[C@@H](C=O)NC(=O)[C@H](CC(C)C)NC(=O)[C@H](CC(C)C)NC(=O)OCc1ccccc1 [MG-132] (Cbz-Leu-Leu-Leu-aldehyde) | 10 | 7.20 | inactive | inactive | 6.64 | 6.19 | 4 | Active | Active | Active | Active | Active | Active | Active | Active | Active |  |  |  | pKi [3]: 5.43 |
| CC(C)C[C@@H](C=O)NC(=O)[C@@H]1Cc2ccc(cc2)Oc2cc(ccc2[N+](=O)[O-])C[C@H](NC(=O)OCc2ccccc2)C(=O)N[C@@H](CC(C)C)C(=O)N1 | 8 | 6.62 |  | inactive | 5.52 | 5.69 |  | Active | Active | Active | Active | Active | Active | Active | Active | Active | inactive |  |  | pKi [17]: 5.09 |
| CC(C)C[C@H](NC(=O)[C@H](Cc1ccccc1)NC(=O)c1cnccn1)B(O)O [BORTEZOMIB] |  | 7.62 |  | inactive |  |  |  |  |  |  |  |  |  |  |  |  |  | inactive | inactive |  |
| CC(C)C[C@H](NC(=O)[C@H](CCc1ccccc1)NC(=O)CN1CCOCC1)C(=O)N[C@@H](Cc1ccccc1)C(=O)N[C@@H](CC(C)C)C(=O)[C@@]1(C)CO1 [CARFILZOMIB] |  | 7.59 |  | inactive |  |  |  |  |  |  |  |  |  |  |  |  |  | inactive | inactive |  |
| COc1ccc(C[C@H](NC(=O)[C@H](Cc2ccccc2)NC(=O)OCc2ccccc2)C(=O)N[C@@H](Cc2ccccc2)C(=O)N[C@H](C=O)CC(C)C)cc1 (Cbz-FY(Me)FL-aldehyde) | 61 | 7.55 |  | inactive | 5.64 | 5.77 | 80 |  |  |  |  |  |  |  |  |  |  |  |  |  |
| COc1ccc(C[C@@H]2NC(=O)[C@@H](NC(=O)OCc3ccccc3)Cc3ccc([N+](=O)[O-])c(c3)Oc3ccc(cc3)C[C@@H](C(=O)N[C@H](C=O)CC(C)C)NC2=O)cc1 | 55 | 7.26 | inactive | inactive | 4.52 | 5.53 | 550 | Active | Active | Active | Active | Active | Active | Active | Active | Active | inactive |  |  |  |
